Source: ChEMBL document CHEMBL5661979, “Pharmacological inhibition of BMK1 suppresses tumor growth through promyelocytic leukemia protein” (Cancer Cell, 2010)
pIC50: −log10 of the molar value.

Key:
[1] = Inhibition of CDK5/PRKX/PRKY in human HeLa cells lysate at 2 uM pre incubated for 15 mins followed by ADP acyl phosphate probe addition and measured after 10 mins by LC-MS/MS analysis relative to control; details: 25 min, condition cancer
In short: (§1)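 KiNativ profiling in HeLa lysate (5 mg/mL total protein). Lysate incubated 15 min with inhibitor at 50, 10, 2, 0.8 or 0 μM. ATP or ADP acylphosphate probe then added (5 μM final) and reacted 10 min. Reaction stopped with urea and analysed by targeted MS, using up to four fragment ions per kinase peptide-probe conjugate. % inhibition taken against untreated lysate. Run in duplicate.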

[2] = molecular target: T1, Dual specificity mitogen-activated protein kinase kinase 6 (Homo sapiens) (UniProt P52564); experiment: Inhibition of MAP2K6 in human HeLa cells lysate at 10 uM pre incubated for 15 mins followed by ATP acyl phosphate probe addition and measured after 10 mins by LC-MS/MS analysis relative to control; type: subcellular; details: time 25.0 min
T1 sequence (whole entry): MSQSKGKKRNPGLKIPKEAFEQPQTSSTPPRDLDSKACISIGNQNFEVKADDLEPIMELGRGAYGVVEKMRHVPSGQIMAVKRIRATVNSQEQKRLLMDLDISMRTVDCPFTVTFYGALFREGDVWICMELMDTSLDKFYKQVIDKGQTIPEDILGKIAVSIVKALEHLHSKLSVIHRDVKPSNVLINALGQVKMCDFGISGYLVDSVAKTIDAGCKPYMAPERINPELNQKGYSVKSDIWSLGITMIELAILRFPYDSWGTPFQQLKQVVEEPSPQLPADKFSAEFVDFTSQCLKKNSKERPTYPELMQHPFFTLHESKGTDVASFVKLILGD

[3] = molecular target: Inhibitor of nuclear factor kappa-B kinase subunit alpha (Homo sapiens, UniProt O15111); experiment: Inhibition of IKKA in human HeLa cells lysate pre incubated for 15 mins followed by ATP acyl phosphate probe addition and measured after 10 mins by LC-MS/MS analysis; type: subcellular
[4] = AUCinfinity in Sprague-Dawley rat at 1 mg/kg, iv measured up to 8 hrs by LC-MS/MS analysis; type: ADME, organism-based; details: in vivo
In short: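 Sprague-Dawley rats given one intravenous dose or one oral dose of 2 mg/kg. Plasma drug concentrations were followed over time, with samples taken out to 8 hr after dosing. PK parameters (clearance, volume of distribution, half-life, oral bioavailability, Cmax) were calculated from these concentration–time data.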

[5] = molecular target: T2, Non-receptor tyrosine-protein kinase TNK1 (Homo sapiens) (UniProt Q13470); experiment: Inhibition of TNK1 in human HeLa cells lysate at 10 uM pre incubated for 15 mins followed by ADP acyl phosphate probe addition and measured after 10 mins by LC-MS/MS analysis relative to control; type: subcellular; details: time 25.0 min
T2 sequence (whole entry): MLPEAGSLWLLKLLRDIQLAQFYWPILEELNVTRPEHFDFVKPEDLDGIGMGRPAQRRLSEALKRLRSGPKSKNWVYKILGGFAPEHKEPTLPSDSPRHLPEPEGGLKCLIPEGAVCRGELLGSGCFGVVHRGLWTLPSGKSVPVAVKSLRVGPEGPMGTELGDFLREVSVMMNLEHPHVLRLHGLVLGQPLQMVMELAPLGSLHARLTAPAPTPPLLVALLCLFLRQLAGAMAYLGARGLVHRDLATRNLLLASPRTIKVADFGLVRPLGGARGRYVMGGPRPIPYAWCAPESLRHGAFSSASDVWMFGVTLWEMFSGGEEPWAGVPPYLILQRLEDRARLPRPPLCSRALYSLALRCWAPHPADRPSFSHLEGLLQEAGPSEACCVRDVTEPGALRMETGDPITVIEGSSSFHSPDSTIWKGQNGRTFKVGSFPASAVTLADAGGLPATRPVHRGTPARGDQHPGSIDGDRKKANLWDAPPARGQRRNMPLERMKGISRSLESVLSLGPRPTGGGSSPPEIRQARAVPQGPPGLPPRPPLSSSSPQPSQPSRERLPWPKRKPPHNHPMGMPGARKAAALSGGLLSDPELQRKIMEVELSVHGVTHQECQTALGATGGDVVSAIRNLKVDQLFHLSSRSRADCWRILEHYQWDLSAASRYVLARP

[6] = molecular target: T3, Mitogen-activated protein kinase kinase kinase 7 (Homo sapiens) (UniProt O43318); experiment: Inhibition of TAK1 in human HeLa cells lysate at 10 uM pre incubated for 15 mins followed by ATP acyl phosphate probe addition and measured after 10 mins by LC-MS/MS analysis relative to control; type: subcellular; details: time 25.0 min
T3 sequence (whole entry): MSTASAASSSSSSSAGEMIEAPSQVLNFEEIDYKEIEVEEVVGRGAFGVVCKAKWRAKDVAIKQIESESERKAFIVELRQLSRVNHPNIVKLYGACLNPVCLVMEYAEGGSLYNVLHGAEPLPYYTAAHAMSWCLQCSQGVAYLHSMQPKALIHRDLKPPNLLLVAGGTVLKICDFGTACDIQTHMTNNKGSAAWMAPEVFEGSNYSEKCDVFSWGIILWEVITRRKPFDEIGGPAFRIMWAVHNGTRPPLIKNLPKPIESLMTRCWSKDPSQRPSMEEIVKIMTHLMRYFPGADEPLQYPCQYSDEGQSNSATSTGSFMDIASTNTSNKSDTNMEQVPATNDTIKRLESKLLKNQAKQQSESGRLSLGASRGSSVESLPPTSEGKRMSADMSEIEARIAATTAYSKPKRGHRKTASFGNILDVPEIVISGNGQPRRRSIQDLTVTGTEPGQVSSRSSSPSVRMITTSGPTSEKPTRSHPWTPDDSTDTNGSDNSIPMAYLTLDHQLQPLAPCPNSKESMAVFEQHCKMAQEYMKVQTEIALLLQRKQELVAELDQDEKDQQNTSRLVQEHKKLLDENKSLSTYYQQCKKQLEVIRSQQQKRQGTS

[7] = molecular target: Dual specificity mitogen-activated protein kinase kinase 5 (Homo sapiens, UniProt Q13163); experiment: Inhibition of MAP2K5 in human HeLa cells lysate pre incubated for 15 mins followed by ADP acyl phosphate probe addition and measured after 10 mins by LC-MS/MS analysis; type: subcellular
[8] = molecular target: Cyclin-dependent kinase 8/19 (Homo sapiens, UniProt P49336+Q9BWU1); experiment: Inhibition of CDK8/CDK11 in human HeLa cells lysate at 50 uM pre incubated for 15 mins followed by ATP acyl phosphate probe addition and measured after 10 mins by LC-MS/MS analysis relative to control; type: subcellular; details: time 25.0 min; in short: as §1
[9] = molecular target: Ribosomal protein S6 kinase alpha-1 (Homo sapiens, UniProt Q15418); experiment: Inhibition of RSK1 domain 2 K2 site in human HeLa cells lysate at 2 uM pre incubated for 15 mins followed by ADP acyl phosphate probe addition and measured after 10 mins by LC-MS/MS analysis relative to control; type: subcellular; details: time 25.0 min
[10] = molecular target: Tyrosine-protein kinase JAK1 (Homo sapiens, UniProt P23458); experiment: Inhibition of JAK1 domain 2 in human HeLa cells lysate at 10 uM pre incubated for 15 mins followed by ATP acyl phosphate probe addition and measured after 10 mins by LC-MS/MS analysis relative to control; type: subcellular; details: time 25.0 min
[11] = Toxicity in C57Bl/6 mouse assessed as effect on urea nitrogen level at 50 mg/kg, ip for 14 days (reference value: 22 mg/dl); type: organism-based; details: in vivo, 336 h, time 14 day

Sequence of Cyclin-dependent kinase 8/19 (P49336 whole entry, looked up, the tested form may be a part): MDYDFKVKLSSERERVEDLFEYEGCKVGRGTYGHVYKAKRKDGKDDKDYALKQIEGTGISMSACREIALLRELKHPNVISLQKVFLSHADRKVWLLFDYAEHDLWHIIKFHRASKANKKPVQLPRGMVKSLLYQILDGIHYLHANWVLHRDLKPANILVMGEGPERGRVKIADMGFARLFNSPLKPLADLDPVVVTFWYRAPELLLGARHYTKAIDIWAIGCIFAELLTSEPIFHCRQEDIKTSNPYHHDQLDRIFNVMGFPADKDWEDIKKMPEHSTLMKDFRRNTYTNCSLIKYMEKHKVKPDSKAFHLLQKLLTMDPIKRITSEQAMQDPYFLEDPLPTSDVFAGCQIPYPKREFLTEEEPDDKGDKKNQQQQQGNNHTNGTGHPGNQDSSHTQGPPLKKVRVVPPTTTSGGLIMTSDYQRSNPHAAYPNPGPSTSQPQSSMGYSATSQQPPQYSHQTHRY
Sequence of Cyclin-dependent kinase 8/19 (Q9BWU1 whole entry, looked up, the tested form may be a part): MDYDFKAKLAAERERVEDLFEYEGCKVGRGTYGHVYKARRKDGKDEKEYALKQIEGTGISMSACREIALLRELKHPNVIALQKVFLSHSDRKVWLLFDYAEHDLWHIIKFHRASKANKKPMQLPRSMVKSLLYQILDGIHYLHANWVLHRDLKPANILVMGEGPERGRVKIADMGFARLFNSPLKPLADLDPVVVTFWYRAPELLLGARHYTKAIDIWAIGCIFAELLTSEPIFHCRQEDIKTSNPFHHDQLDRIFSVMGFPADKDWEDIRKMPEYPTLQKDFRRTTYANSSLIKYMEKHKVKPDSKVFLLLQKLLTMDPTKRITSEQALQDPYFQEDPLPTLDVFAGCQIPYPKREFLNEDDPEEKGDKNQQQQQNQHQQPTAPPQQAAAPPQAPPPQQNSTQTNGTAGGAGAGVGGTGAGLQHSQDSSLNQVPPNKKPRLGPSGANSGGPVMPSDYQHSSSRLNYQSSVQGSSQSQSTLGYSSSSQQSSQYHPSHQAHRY
Sequence of Tyrosine-protein kinase JAK1 (P23458 whole entry, the tested form may be a part): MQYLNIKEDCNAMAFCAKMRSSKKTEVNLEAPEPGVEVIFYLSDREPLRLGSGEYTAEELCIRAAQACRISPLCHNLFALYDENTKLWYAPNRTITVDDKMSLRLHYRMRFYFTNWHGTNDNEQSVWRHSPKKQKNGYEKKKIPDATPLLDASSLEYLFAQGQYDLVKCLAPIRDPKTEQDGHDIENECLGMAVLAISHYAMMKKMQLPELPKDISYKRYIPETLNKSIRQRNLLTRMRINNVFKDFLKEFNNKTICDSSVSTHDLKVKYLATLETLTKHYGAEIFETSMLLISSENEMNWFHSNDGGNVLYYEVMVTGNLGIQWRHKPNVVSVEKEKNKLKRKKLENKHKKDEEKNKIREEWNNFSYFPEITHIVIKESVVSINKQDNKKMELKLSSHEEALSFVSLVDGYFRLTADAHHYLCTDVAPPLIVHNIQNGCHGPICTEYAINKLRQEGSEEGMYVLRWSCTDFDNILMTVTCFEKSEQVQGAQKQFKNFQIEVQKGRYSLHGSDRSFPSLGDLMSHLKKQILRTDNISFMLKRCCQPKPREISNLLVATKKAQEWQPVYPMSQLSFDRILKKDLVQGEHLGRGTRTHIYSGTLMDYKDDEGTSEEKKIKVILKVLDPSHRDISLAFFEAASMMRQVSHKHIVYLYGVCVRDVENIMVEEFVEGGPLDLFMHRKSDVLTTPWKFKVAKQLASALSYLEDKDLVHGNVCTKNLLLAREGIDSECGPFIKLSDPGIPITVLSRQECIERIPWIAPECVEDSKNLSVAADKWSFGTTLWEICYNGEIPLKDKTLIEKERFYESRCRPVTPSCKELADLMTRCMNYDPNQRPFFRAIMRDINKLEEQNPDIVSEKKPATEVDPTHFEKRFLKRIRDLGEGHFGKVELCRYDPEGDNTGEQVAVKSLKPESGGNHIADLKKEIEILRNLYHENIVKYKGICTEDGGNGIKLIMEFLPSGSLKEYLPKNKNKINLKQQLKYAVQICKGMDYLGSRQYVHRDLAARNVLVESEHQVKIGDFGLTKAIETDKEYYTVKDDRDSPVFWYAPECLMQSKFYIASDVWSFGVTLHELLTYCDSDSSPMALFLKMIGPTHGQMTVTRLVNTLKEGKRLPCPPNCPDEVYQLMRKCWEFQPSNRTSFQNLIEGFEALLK
Sequence of Inhibitor of nuclear factor kappa-B kinase subunit alpha (O15111 whole entry): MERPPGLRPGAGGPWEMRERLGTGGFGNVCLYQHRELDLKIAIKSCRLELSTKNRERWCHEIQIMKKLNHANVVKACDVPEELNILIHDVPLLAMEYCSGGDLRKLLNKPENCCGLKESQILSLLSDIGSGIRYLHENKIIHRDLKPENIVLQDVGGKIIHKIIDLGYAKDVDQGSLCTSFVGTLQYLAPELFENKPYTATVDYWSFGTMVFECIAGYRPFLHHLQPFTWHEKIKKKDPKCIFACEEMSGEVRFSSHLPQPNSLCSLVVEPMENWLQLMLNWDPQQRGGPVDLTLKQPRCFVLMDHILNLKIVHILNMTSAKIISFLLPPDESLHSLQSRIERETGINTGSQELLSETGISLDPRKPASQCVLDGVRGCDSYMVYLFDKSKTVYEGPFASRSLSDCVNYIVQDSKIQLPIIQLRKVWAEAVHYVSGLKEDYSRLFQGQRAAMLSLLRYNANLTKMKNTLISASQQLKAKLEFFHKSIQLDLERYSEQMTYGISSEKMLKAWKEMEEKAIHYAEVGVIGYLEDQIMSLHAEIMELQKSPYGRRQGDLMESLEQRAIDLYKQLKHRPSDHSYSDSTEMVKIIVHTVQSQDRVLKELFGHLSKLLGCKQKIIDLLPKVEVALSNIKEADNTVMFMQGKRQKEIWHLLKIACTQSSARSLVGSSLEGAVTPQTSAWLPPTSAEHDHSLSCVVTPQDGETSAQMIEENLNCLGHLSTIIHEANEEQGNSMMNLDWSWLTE
Sequence of Ribosomal protein S6 kinase alpha-1 (Q15418 whole entry, the tested form may be a part): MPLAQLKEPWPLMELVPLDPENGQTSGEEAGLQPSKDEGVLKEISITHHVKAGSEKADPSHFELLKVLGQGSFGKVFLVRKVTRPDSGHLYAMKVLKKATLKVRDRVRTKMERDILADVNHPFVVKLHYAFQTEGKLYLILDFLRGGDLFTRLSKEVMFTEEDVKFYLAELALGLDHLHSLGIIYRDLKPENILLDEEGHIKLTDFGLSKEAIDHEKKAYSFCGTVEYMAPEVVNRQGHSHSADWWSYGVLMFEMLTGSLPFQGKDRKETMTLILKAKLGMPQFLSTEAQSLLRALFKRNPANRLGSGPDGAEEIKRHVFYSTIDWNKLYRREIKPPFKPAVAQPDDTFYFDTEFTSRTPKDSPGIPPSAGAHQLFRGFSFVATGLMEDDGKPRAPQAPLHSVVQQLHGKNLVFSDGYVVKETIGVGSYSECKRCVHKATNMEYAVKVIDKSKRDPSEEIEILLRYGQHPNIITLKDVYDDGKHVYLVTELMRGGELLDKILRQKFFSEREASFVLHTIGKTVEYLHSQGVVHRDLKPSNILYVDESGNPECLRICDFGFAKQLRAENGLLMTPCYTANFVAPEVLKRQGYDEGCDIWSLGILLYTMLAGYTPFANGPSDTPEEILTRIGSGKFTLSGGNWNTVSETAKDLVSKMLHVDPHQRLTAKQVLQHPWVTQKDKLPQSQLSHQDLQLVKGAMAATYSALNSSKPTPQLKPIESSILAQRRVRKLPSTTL
Sequence of Dual specificity mitogen-activated protein kinase kinase 5 (Q13163 whole entry): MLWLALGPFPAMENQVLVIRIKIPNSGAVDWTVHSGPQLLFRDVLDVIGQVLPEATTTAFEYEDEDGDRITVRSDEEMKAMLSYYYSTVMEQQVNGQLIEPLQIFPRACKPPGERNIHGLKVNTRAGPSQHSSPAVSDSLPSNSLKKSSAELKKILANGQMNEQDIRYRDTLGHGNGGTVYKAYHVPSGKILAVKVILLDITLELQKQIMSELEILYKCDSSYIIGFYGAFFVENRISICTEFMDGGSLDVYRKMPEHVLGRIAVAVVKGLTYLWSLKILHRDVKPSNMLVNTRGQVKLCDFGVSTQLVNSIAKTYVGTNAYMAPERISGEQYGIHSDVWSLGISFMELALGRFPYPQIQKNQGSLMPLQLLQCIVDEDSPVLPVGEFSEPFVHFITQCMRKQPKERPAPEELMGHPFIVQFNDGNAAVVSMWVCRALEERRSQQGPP

Compound: CCOc1cc(N2CCC(O)CC2)ccc1Nc1ncc2c(n1)N(C)c1ccccc1C(=O)N2C
- inhibition at 2 µM [1]: 9.4%
- inhibition [2]: -9%
- pIC50 [3]: < 4.30
- AUC(0-inf) [4]: 1.39 µM·h
- inhibition [5]: 46%
- inhibition [6]: 21.2%
- pIC50 [7]: < 4.30
- inhibition [8]: 7.7%
- inhibition [9]: -6.4%
- inhibition [10]: -5.7%
- Activity [11]: 31 mg/dL
